# Test results reported in ChEMBL document CHEMBL1949645, “In vitro and in vivo antifilarial activity evaluation of 3,6-epoxy [1,5]dioxocines: a new class of antifilarial agents” (Bioorg Med Chem Lett, 2012).
# Tests used:
# Brugia malayi [1] = assay: Antifilarial activity against adult Brugia malayi by motility assay; format: functional, organism-based; conditions: for IC50: Brugia malayi
# Summary of the method: (§1)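 Brugia malayi (sub-periodic strain), female adult worms or microfilariae, scored by motility following the Murthy and Chatterjee method. Compounds and reference DEC dissolved in DMSO, final DMSO below 0.1% in incubation medium; DMSO-only controls. LC100 is the concentration giving 100% loss of motility (parasite death); IC50 is the concentration giving 50% motility inhibition.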
# Brugia malayi [2] = assay: Antifilarial activity against microfilariae Brugia malayi by motility assay; format: functional, organism-based; conditions: for IC50: Brugia malayi; summary of the method: as §1
# Brugia malayi [3] = assay: Antifilarial activity against Brugia malayi infected in Meriones unguiculatus assessed as sterilized female worm at 200 mg/kg, sc administered 7 to 8 days post-adult worm transplantation for 5 days measured after 42 days; format: functional; conditions: route subcutaneous
# Summary of the method: (§2)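 Dosing was s.c. once daily × 5 days: 200 mg/kg (n = 4) or 25 mg/kg (n = 6), with vehicle-treated controls (n = 4). Read-outs were peritoneal-cavity microfilaraemia status, worms recovered (mean ± SD, P vs control) and % sterilized female worms.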
# Brugia malayi [4] = assay: Growth inhibition of adult Brugia malayi by MTT assay; format: functional
# Summary of the method: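 Adult female B. malayi worms were exposed in vitro to agents dissolved in DMSO, keeping final DMSO below 0.1%. Controls received DMSO alone. Results are given as mean % inhibition of MTT reduction.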
# Brugia malayi [5] = assay: Antifilarial activity against 5 to 7 months old Brugia malayi infected in Mastomys coucha assessed as sterilized female worm at 200 mg/kg, sc administered 7 to 8 days post-adult worm transplantation for 5 days measured on day 91 (reference value: 19.62%); format: functional; conditions: route subcutaneous
# Summary of the method: (§3)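 Mastomys coucha harbouring B. malayi were dosed at 200 or 50 mg/kg, with vehicle-treated animals as controls. Male, female and total adult worms recovered were counted and given as mean ± SD. Sterilized female worms were reported as count (%).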
# Brugia malayi [6] = assay: Antifilarial activity against 5 to 7 months old Brugia malayi infected in Mastomys coucha assessed as reduction in worm burden at 200 mg/kg, sc administered 7 to 8 days post-adult worm transplantation for 5 days measured on day 91 relative to control; format: functional; set-up: scale not given: the % may be the effect or the level left; conditions: route subcutaneous; summary of the method: as §3
# Brugia malayi [7] = assay: Antifilarial activity against 5 to 7 months old Brugia malayi infected in Mastomys coucha assessed as reduction in worm burden at 50 mg/kg, sc administered 7 to 8 days post-adult worm transplantation for 5 days measured on day 91 relative to control; format: functional; set-up: scale not given: the % may be the effect or the level left; conditions: route subcutaneous; summary of the method: as §3
# Brugia malayi [8] = assay: Antifilarial activity against Brugia malayi infected in Meriones unguiculatus assessed as sterilized female worm at 25 mg/kg, sc administered 7 to 8 days post-adult worm transplantation for 5 days measured after 42 days; format: functional; conditions: route subcutaneous; summary of the method: as §2
# Brugia malayi [9] = assay: Antifilarial activity against 5 to 7 months old Brugia malayi infected in Mastomys coucha assessed as sterilized female worm at 50 mg/kg, sc administered 7 to 8 days post-adult worm transplantation for 5 days measured on day 91 (reference value: 19.62%); format: functional; conditions: route subcutaneous; summary of the method: as §3
Compound,LC100 (Brugia malayi [1]),LC100 (Brugia malayi [2]),IC50 (Brugia malayi [1]),IC50 (Brugia malayi [2]),Activity (Brugia malayi [3]),growth inhibition (GI) (Brugia malayi [4]),Activity (Brugia malayi [5]),Activity (Brugia malayi [6]),Activity (Brugia malayi [7]),Activity (Brugia malayi [8]),Activity (Brugia malayi [9])
CCC(C)c1cc(/C=C/C(=O)c2ccc(OC)cc2)cc2c1OCC1COC2O1 (racemic),>10 µg/mL,>10 µg/mL,,,,,,,,,
Cc1cc(/C=C/C(=O)c2ccccc2)cc2c1OCC1COC2O1 (racemic),1.25 µg/mL,2.5 µg/mL,1 µg/mL,0.9 µg/mL,29%,15%,,,,,
Cc1cc(/C=C/C(=O)c2ccc(Cl)cc2)cc2c1OCC1COC2O1 (racemic),1.25 µg/mL,2.5 µg/mL,0.6 µg/mL,1.1 µg/mL,29%,39%,,,,,
Cc1ccc(C(=O)/C=C/c2cc(C)c3c(c2)C2OCC(CO3)O2)cc1 (racemic),1.25 µg/mL,5 µg/mL,0.4 µg/mL,1.8 µg/mL,45%,22%,,,,,
COc1ccc(C(=O)/C=C/c2cc(C)c3c(c2)C2OCC(CO3)O2)cc1 (racemic),10 µg/mL,>10 µg/mL,3.5 µg/mL,3.9 µg/mL,24%,22%,24.6%,32.89%,,,
CCC(C)c1cc(/C=C/C(=O)c2ccccc2)cc2c1OCC1COC2O1 (racemic),2.5 µg/mL,5 µg/mL,0.9 µg/mL,0.9 µg/mL,27%,,,,,,
CCC(C)c1cc(/C=C/C(=O)c2ccc(Cl)cc2)cc2c1OCC1COC2O1 (racemic),5 µg/mL,10 µg/mL,1.6 µg/mL,3.5 µg/mL,63%,,17.78%,38.16%,,,
CCC(C)c1cc(/C=C/C(=O)c2ccc(C)cc2)cc2c1OCC1COC2O1 (racemic),10 µg/mL,>10 µg/mL,0.5 µg/mL,,,,,,,,
O=C(/C=C/c1cc2c(c3ccccc13)OCC1COC2O1)c1ccccc1 (racemic),>10 µg/mL,>10 µg/mL,,,,34%,,,,,
O=C(/C=C/c1cc2c(c3ccccc13)OCC1COC2O1)c1ccc(Cl)cc1 (racemic),>10 µg/mL,>10 µg/mL,,,,41%,,,,,
Cc1ccc(C(=O)/C=C/c2cc3c(c4ccccc24)OCC2COC3O2)cc1 (racemic),>10 µg/mL,>10 µg/mL,,,,33%,,,,,
COc1ccc(C(=O)/C=C/c2cc3c(c4ccccc24)OCC2COC3O2)cc1 (racemic),>10 µg/mL,>10 µg/mL,,,,35%,,,,,
CCN(CC)C(=O)N1CCN(C)CC1.O=C(O)CC(O)(CC(=O)O)C(=O)O [DIETHYLCARBAMAZINE CITRATE],,,,,,,,,20.18%,11%,20.59%
CCN(CC)C(=O)N1CCN(C)CC1 [DIETHYLCARBAMAZINE],800 µg/mL,500 µg/mL,289 µg/mL,354 µg/mL,,64%,,,,,
